Experimental findings from ChEMBL document CHEMBL2375260, “Antifungal agents from Pseudallescheria boydii SNB-CN73 isolated from a Nasutitermes sp. termite” (J Nat Prod, 2013) are described below.

≈ marks a conversion by molar mass, not a printed value.

One test concerns KB. The test can be described thus: Cytotoxicity against human KB cells assessed as growth inhibition. In kind it is functional, cell-based.
The nature of test [1]: Selectivity index, ratio of IC50 for human MDA435 cells to MIC for Trichophyton rubrum SNB-TR1. In kind it is functional. The procedure, abridged:
(§1)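 Selectivity index is calculated as SI = IC50/MIC. IC50 is the cytotoxicity measured in MDA435 cells (melanoma, previously described as mammary carcinoma). MIC is the EUCAST reference-protocol value for the given microbial strain.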

For a further test, the system named is Candida albicans. The test is described as follows: Antifungal activity against Candida albicans ATCC 10231 assessed as growth inhibition after 18 hrs by […]. The test is classed as functional. The following applies: ATCC 10231, 18 h.
Test [2] in a line: Selectivity index, ratio of IC50 for human MDA435 cells to MIC for Staphylococcus aureus ATCC 29213. The test is classed as functional. In outline:
as §1

Another test relates to Staphylococcus aureus. The test is described as follows: Antibacterial activity against Staphylococcus aureus ATCC 29213 assessed as growth inhibition after 24 hrs by […]. In kind it is functional. The following applies: ATCC 29213, 24 h.
The test system of another test is Aspergillus fumigatus. The test can be described thus: Antifungal activity against Aspergillus fumigatus SNB-AF1 assessed as growth inhibition after 24 hrs by […]. The conditions noted are these: SNB-AF1, 24 h. In kind it is functional.
Test [3] can be described thus: Selectivity index, ratio of IC50 for human MDA435 cells to MIC for Candida albicans ATCC 10231. In kind it is functional. In outline: as §1
The test system of a further test is Escherichia coli. The test can be described thus: Antibacterial activity against Escherichia coli ATCC 25922 assessed as growth inhibition after 24 hrs by […]. In kind it is functional.
In another test the test system is Candida parapsilosis. The test can be described thus: Antifungal activity against Candida parapsilosis ATCC 22019 assessed as growth inhibition after 18 hrs by […]. The test is classed as functional. The following applies: Lodderomyces parapsilosis, ATCC 22019, 18 h.
The nature of test [4]: Selectivity index, ratio of IC50 for human MDA435 cells to MIC for Aspergillus fumigatus SNB-AF1. In kind it is functional. The procedure, abridged:
as §1

The nature of test [5]: Cytotoxicity against human MDA435 cells assessed as growth inhibition. The test is classed as functional, cell-based. The conditions noted are these: MDA-MB-435.
Test [6] is described as follows: Selectivity index, ratio of IC50 for human MDA435 cells to MIC for Escherichia coli ATCC 25922. In kind it is functional. In outline:
as §1

The subject of a further test is Trichophyton rubrum. The test can be described thus: Antifungal activity against Trichophyton rubrum SNB-TR1 assessed as growth inhibition after 5 days by […]. In kind it is functional. The conditions noted are these: SNB-TR1, 120 h.
Test [7] can be described thus: Selectivity index, ratio of IC50 for human MDA435 cells to MIC for Candida parapsilosis ATCC 22019. In kind it is functional. The procedure, abridged:
as §1

Test [8] concerns MCF7. The test is described as follows: Cytotoxicity against human MCF7 cells assessed as inhibition of FBS-induced cellular growth. The test is classed as functional, cell-based.
Test [9] deals with MCF7. The test is described as follows: Cytotoxicity against human MCF7 cells assessed as inhibition of IGF1-induced cellular growth. The test is classed as functional, cell-based.

As a reminder, the IC50 is the concentration that inhibits the measured activity by half. One may read the MIC as the lowest concentration that inhibits growth of the organism. `CC[C@@H](C)C[C@@H](C)/C=C/CC[C@@H](O)[C@H](Cc1ccc(O)cc1)N(C)C.O=CO`: the IC50 was determined as 16 µg/mL with KB and 24.3 µg/mL in [5]. Moreover, the “Selectivity Index” value in [1] is 6.1; in [2], 1.5; in test [3], 6.1; in [4], 0.8; in test [6] it was 0.8; in test [7], 0.8. Besides, the MIC in the test with Candida albicans stood at 4 µg/mL; in the test on Staphylococcus aureus, 16 µg/mL; in the test with Aspergillus fumigatus, 32 µg/mL; with Escherichia coli (ATCC 25922, 24 h) it was 32 µg/mL; in the test with Candida parapsilosis it was 32 µg/mL; in the test with Trichophyton rubrum it was 4 µg/mL.

Take `OC(Cn1cncn1)(Cn1cncn1)c1ccc(F)cc1F` [FLUCONAZOLE]: the MIC in the test with Candida albicans and with Candida parapsilosis was 4 µg/mL (≈ 13.1 µM) each time.

Consider `CCC(C)n1ncn(-c2ccc(N3CCN(c4ccc(OCC5COC(Cn6cncn6)(c6ccc(Cl)cc6Cl)O5)cc4)CC3)cc2)c1=O` (stereo unspecified) [ITRACONAZOLE], for which the MIC in the test on Aspergillus fumigatus was 0.5 µg/mL (≈ 0.709 µM); in the test with Trichophyton rubrum, 0.25 µg/mL (≈ 0.354 µM).

With `Cc1onc(-c2ccccc2)c1C(=O)N[C@@H]1C(=O)N2[C@@H]1SC(C)(C)[C@@H]2C(=O)O` [OXACILLIN], in the test on Staphylococcus aureus, the MIC worked out at 0.5 µg/mL (≈ 1.25 µM).

On to `CC[C@@H](C)C[C@@H](C)/C=C/CC[C@@H](O)[C@H](Cc1ccc(O)cc1)NC` [TYROSCHERIN 8], for which the figures for the IC50 in the test on MCF7 [8] and with MCF7 [9] were 6.2 µM and 0.03 µM, respectively.

For `CC[C@@H](C)C[C@@H](C)/C=C/CC[C@@H](O)[C@H](Cc1ccc(O)cc1)NC.O=CO` [TYROSCHERIN FORMATE], the IC50 was 8.6 µg/mL with KB and 20 µg/mL in test [5]. The “Selectivity Index” value amounted to 10 in test [1]; 2.5 in [2]; 10 in test [3]; 1.3 in test [4]; 1.3 in test [6]; 1.3 in [7]. Further, the MIC was 2 µg/mL in the test with Candida albicans; 8 µg/mL with Staphylococcus aureus; 16 µg/mL with Aspergillus fumigatus; 16 µg/mL in the test with Escherichia coli (ATCC 25922, 24 h); 16 µg/mL in the test on Candida parapsilosis; 2 µg/mL with Trichophyton rubrum.

As to GENTAMICIN, the MIC with Escherichia coli was 8 µg/mL.
